Tests used:
[1] = biological target: T1, Prostaglandin E2 receptor EP4 subtype (Homo sapiens, UniProt P35408); experiment: Antagonist activity against EP4 in human whole blood assessed as reversal of PGE2-mediated suppression of LPS-induced TNF-alpha production preincubated for 30 mins followed by LPS stimulation measured after 20 to 24 hrs by enzyme immunoassay; type: tissue-based
In short: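 Pooled blood from donors free of NSAIDs or celecoxib for 48 h and of glucocorticoids for 2 weeks. Blood pretreated 30 min at 37 °C, 5% CO2 with compound in DMSO (7-point curve, triplicate). LPS […] ± 10 nM PGE2 (final) added, then incubated 20–24 h. Plasma TNFα read at A450-A650. IC50 from sigmoidal nonlinear fit; geometric mean of independent runs.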

[2] = biological target: T1, Prostaglandin E2 receptor EP4 subtype; experiment: Antagonist activity against human EP4 expressed in HEK293 cells assessed as inhibition of PGE2-stimulated production of cAMP incubated for 20 mins by HTRF assay; type: functional, cell-based

T1 sequence (P35408 whole entry): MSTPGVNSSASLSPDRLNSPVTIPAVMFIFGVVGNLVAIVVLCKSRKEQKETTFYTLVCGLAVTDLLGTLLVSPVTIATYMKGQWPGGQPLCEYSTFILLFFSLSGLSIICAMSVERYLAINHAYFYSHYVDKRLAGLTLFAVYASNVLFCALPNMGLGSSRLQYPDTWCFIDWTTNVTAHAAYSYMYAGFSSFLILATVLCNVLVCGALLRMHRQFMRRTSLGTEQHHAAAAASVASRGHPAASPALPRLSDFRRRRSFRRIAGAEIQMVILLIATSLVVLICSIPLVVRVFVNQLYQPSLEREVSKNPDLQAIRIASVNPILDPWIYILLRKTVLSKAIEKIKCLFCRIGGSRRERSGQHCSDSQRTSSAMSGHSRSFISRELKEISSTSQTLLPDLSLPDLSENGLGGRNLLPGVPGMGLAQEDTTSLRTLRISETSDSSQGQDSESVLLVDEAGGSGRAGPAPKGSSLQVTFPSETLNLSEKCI

| IC50 [1] | IC50 [2] | SMILES |
| --- | --- | --- |
| 1450 nM | 16.5 nM | Cc1ccc(N2CCCC(CO)C2)nc1C(=O)Nc1c(C)cc(C(=O)O)cc1C (stereo not drawn) |
|  | 84 nM | Cc1ccc(N2CCC(CO)C2)nc1C(=O)Nc1c(C)cc(C(=O)O)cc1C (stereo not drawn) |
